# SIRT5 block: inhibitors of human sirtuin-5 desuccinylase; inhibition, % at 15 µM; actives 1.1% (n = 330,000); Purified SirT5, succinyl-peptide AMC, trypsin-coupled fluorescence; Q9NXA8; in the data active = inhibition above about 15%
# Target sequence (Q9NXA8 whole entry, looked up): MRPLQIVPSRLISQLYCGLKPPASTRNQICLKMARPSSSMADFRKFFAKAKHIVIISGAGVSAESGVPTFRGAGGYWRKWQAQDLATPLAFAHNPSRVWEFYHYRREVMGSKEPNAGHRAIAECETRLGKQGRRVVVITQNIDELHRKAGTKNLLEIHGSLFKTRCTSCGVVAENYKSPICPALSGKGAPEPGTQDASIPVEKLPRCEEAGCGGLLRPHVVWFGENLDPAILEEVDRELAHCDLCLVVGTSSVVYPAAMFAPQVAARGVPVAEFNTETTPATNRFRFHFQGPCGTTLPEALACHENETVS
# ERAP1 inh: ERAP1 (human) enzyme inhibition | recombinant ERAP1, Leu-AMC fluorescence, 60 min | inhibition, % at 10.7 µM | actives 0.15% (n = 340,000) | Q9NZ08;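 active = mean replicate inhibition of at least 30%, or all replicates individually reaching that 30% level; inactive = mean below 30% and not every replicate reaching it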;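 note: 0% = neutral control wells and 100% = L-leucinethiol positive control wells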
# S100A4 MyoIIA: inhibitors of human S100A4 binding to myosin IIA peptide. P26447. S100A4/TAMRA-MyoIIA peptide fluorescence polarization. inhibition, % at 10.7 µM. actives 0.14% (n = 360,000);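 active = mean inhibition of at least 70% across replicates, with every replicate also reaching that level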
# Target sequence (P26447 whole entry, looked up): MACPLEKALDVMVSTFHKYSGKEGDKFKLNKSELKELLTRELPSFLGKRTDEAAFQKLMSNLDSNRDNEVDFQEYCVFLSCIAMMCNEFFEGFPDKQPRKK
#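 Material: S100A4 monomer protein / Buffer or medium: 50 mM HEPES pH 7.2, 10 mM CaCl2, 100 mM KCl / Times: 5 min incubation before reading / Benchmarks: neutral control DMSO, positive control TFP / Reagent: labelled myosin peptide probe, 5 nM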
# CAL PDZ FP-1: inhibitors of human CAL PDZ peptide binding | Q9HD26 | purified CAL PDZ, TMR-peptide fluorescence polarization, 1 h | inhibition, % at 24.9 µM | actives 0.92% (n = 300,000) | AID 602252;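 active = mean inhibition of at least 30% with at least half of replicates also reaching 30%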;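 note: 0% = DMSO neutral control and 100% = excess unlabeled competitor peptide PRC23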
# CAL PDZ FP-2: inhibitors of human CAL PDZ peptide binding; Q9HD26; purified CAL PDZ, TMR-peptide fluorescence polarization, 1 h; inhibition, % at 20 µM; actives 0.02% (n = 330,000);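 active = highest replicate inhibition of at least 40%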;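 note: plate controls were DMSO neutral control wells for no effect and unlabeled competitor peptide control wells for full effect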
#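 Control set: unlabelled peptide and DMSO controls / Material: purified CerCALP PDZ construct / Timing: 1 h incubation at room temperature before polarization reading / Doses: 20 µM, one dose / Detection: fluorescence polarization (mP)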
# DENV2 CPE rescue: DENV2-induced cell death inhibition | DENV2-infected cells, cytopathic effect rescue, plate reader | CPE inhibition, % at 9.99 µM | actives 1.7% (n = 350,000) | AID 651640; in the data active = CPE inhibition above about 20%, passing the limit was not always enough; tested in BHK-21 cells;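 note: 0% = median of neutral control wells and 100% = median of positive control wells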
# * = called active by the depositor; ? = inconclusive; . = no result given; + = active, no number; ! = not confirmed by another sample. This is a sample that favours compounds with a hit; in the whole collection about 2.9% have one here.
SMILES,SIRT5 block,ERAP1 inh,S100A4 MyoIIA,CAL PDZ FP-1,CAL PDZ FP-2,DENV2 CPE rescue
CCC1CCCCN1CCCNC(=O)Cn1cnc2sc(C)c(S(=O)(=O)N3CCC(C)CC3)c2c1=O (stereo unspecified),17*,5,5,0,-3,13
C[C@@H]1CCCCO[C@H](CN(C)S(=O)(=O)c2cccs2)[C@H](C)CN([C@@H](C)CO)C(=O)c2cc(NC(=O)Nc3ccc(C(F)(F)F)cc3)ccc2O1,7,2,-16,.,.,-4
COC(=O)C1=COC(OC2OC(CO)C(O)C(O)C2O)C2C(C)CC(=O)C12 (stereo unspecified),.,2,-10,.,.,-6
c1ccc2c(CN3CCOCC3)csc2c1,1,1,0,0,-1,.
CN1CCC2CC1c1cc(-c3ccc(C(F)(F)F)cc3)ccc12 (stereo unspecified),-5,-6,-3,-6,1,21*
COc1cc(OC)cc(C(=O)NNC(=O)CCC(=O)c2cc(C)sc2C)c1,0,-1,-2,0,-1,73*
COc1ccc(S(=O)(=O)Nc2ccc3c(c2)C(=O)N([C@@H](C)CO)C[C@H](C)[C@H](CN(C)S(=O)(=O)c2ccc(F)cc2)O3)cc1,4,1,-2,-11,-1,31*!
COc1ccc(OC)c(S(=O)(=O)Oc2ccc(N)c3ccccc23)c1,15*,.,-2,-4,2,-4
Cc1nc(C(F)(F)F)ccc1C(=O)N1CCCCCC1(C)C(=O)NCC(C)C (stereo unspecified),.,-2,1,.,.,7
Cc1noc(C)c1NC(=O)N[C@H]1CC[C@H](CCNC(=O)C2CCCC2)O[C@@H]1CO,2,0,1,.,.,20*
CCC(=O)N[C@@H]1CC[C@@H](CCn2cc(-c3cccc(OC)c3)nn2)O[C@@H]1CO,-1,-1,5,.,.,?
C[C@H](NC(=O)C[C@H]1C[C@@H]2c3cc(NC(=O)CC4CC4)ccc3O[C@@H]2[C@@H](CO)O1)c1ccccc1,-8,0,-1,.,.,18
COc1ccc(-n2c(C)c(C(C)=O)c3cc(OCC(N)=O)ccc32)cc1,-3,2,2,38*,2,5
C[C@@H]1CN([C@@H](C)CO)C(=O)c2cc(NC(=O)Nc3ccccc3)ccc2O[C@@H](C)CCCCO[C@@H]1CN(C)C(=O)CCC(F)(F)F,3,-3,0,.,.,0
CCNC(=S)N/N=C/c1cc(C)n(-c2ccc(Cl)cc2)c1C,16*,0,-3,-7,-1,6
Cc1ccc(-c2cc(C(=O)N3CCCc4ccccc43)no2)cc1,0,3,-3,-6,-1,-5
N/C(=N\OC(=O)c1cccs1)c1cccc([N+](=O)[O-])c1,35*,-3,-5,-1,0,-2
O=C(NCCC1=CCCCC1)C1CCC(=O)N(Cc2cccc(C(F)(F)F)c2)C1 (stereo unspecified),0,-1,-6,36*,0,-11
CO[C@@H]1CN(C)C(=O)c2cc(NC(C)=O)ccc2OC[C@H](C)N(C(=O)CC2CC2)C[C@H]1C,2,-1,-3,.,.,16
CCOC(=O)C1=C[C@@H](C)N(S(=O)(=O)c2ccc(C)cc2)[C@H]1c1ccccc1,2,-1,-6,.,.,-3
C[C@@H]1CN([C@@H](C)CO)C(=O)c2cc(NC(=O)CCC(F)(F)F)ccc2O[C@@H]1CN(C)C(=O)Nc1ccccc1,3,-1,-1,.,.,26*
O=C(CCNC(=O)c1ccc(Br)cc1)NNC(=O)COc1ccccc1F,-5,2,-2,0,0,-8
O=C(CNS(=O)(=O)c1cccc(Br)c1)NCCCc1ccccc1,2,1,-4,44*,-1,-3
CCCC(=O)Nc1ccc2c(c1)C(=O)N(C)C[C@H](OC)[C@H](C)CN(Cc1ccccc1)[C@H](C)CO2,-2,-5,96*,.,.,-16
C[C@H]1CN([C@@H](C)CO)C(=O)Cc2cc(NS(=O)(=O)c3ccc(Cl)cc3)ccc2O[C@@H]1CN(C)Cc1ccc(Oc2ccccc2)cc1,17*,-1,-50,.,.,0
CCCCCCCCCCCCCCC(O)C[N+](C)(CCO)CCO (stereo unspecified),2,64*,-13,-5,0,9

# Screening data from PubChem.
